Source: ChEMBL document CHEMBL2040835, “Disubstituted Bis-THF Moieties as New P2 Ligands in Nonpeptidal HIV-1 Protease Inhibitors” (ACS Med Chem Lett, 2011)

Columns and labels:
[1] = tested on: Human immunodeficiency virus 1; assay: Antiviral activity against Human immunodeficiency virus 1 isolate M1 expressing protease L10I, M46I, I64V, I84V, L90M, I93L mutant infected in human MT4 cells; type: functional, organism-based; conditions: Human immunodeficiency virus 1, isolate M1, MT4
Summary of the method: (§1)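 Cell-based antiviral assay in MT4 cells infected with a multi-PI-resistant HIV-1 mutant carrying clinically observed primary protease mutations. EC50 determined, with all assays run in quadruplicate.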

[2] = Selectivity index, ratio of CC50 for human MT4 cells to EC50 for Human immunodeficiency virus 1 3B; type: toxicity, cell-based
Summary of the method: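 Selectivity index is calculated as CC50 divided by EC50 against HIV-1 IIIB in the cell-based assay.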

[3] = tested on: Human immunodeficiency virus 1; assay: Antiviral activity against Human immunodeficiency virus 1 3B expressing wild-type protease infected in human MT4 cells; type: functional, organism-based
Summary of the method: (§2)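 Cell-based antiviral assay in MT4 cells infected with wild-type HIV-1 IIIB, read as EC50. Run in quadruplicate. It was also repeated in the presence of 50% human serum as an indicator of plasma protein binding.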

[4] = tested on: Human immunodeficiency virus 1; assay: Selectivity index, ratio of EC50 for Human immunodeficiency virus 1 isolate M1 expressing protease L10I, M46I, I64V, I84V, L90M, I93L mutant to EC50 for Human immunodeficiency virus 1 3B expressing wild-type protease; type: functional
Summary of the method: (§3)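 Fold change is the EC50 against the multi-PI-resistant mutant divided by the EC50 against wild-type HIV-1 IIIB. Both EC50s come from cell-based assays in MT4 cells run in quadruplicate.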

[5] = tested on: Human immunodeficiency virus 1; assay: Selectivity index, ratio of EC50 for Human immunodeficiency virus 1 isolate M2 expressing protease L10I, I13V, M46I, I50V, L63P, L76V mutant to EC50 for Human immunodeficiency virus 1 3B expressing wild-type protease; type: functional; summary of the method: as §3
[6] = tested on: Human immunodeficiency virus 1; assay: Antiviral activity against Human immunodeficiency virus 1 isolate M3 expressing protease L10I, K20R, M36I, G48V, I62V, A71V, V82A, I93L mutant infected in human MT4 cells; type: functional, organism-based; conditions: Human immunodeficiency virus 1, isolate M3, MT4
[7] = tested on: Human immunodeficiency virus 1; assay: Antiviral activity against Human immunodeficiency virus 1 3B expressing wild-type protease infected in human MT4 cells in presence of 50% human serum; type: functional, organism-based; summary of the method: as §2
[8] = tested on: Human immunodeficiency virus 1; assay: Selectivity index, ratio of EC50 for Human immunodeficiency virus 1 isolate M3 expressing protease L10I, K20R, M36I, G48V, I62V, A71V, V82A, I93L mutant to EC50 for Human immunodeficiency virus 1 3B expressing wild-type protease; type: functional; summary of the method: as §3
[9] = tested on: Human immunodeficiency virus 1; assay: Antiviral activity against Human immunodeficiency virus 1 isolate M2 expressing protease L10I, I13V, M46I, I50V, L63P, L76V mutant infected in human MT4 cells; type: functional, organism-based; conditions: Human immunodeficiency virus 1, isolate M2, MT4; summary of the method: as §1
[10] = Cytotoxicity against human MT4 cells; type: cell-based
Protease = Protease (Human immunodeficiency virus 1, UniProt Q9YQ12); assay: Inhibition of Human immunodeficiency virus 1 3B protease
[11] = Ratio of EC50 for Human immunodeficiency virus 1 3B expressing wild-type protease to IC50 for Human immunodeficiency virus 1 3B protease

Protease, sequence (Q9YQ12 whole entry): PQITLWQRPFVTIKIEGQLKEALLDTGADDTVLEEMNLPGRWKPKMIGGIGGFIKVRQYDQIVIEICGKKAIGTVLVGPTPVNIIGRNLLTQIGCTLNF

Row | SMILES | EC50 [1] [nM] | selectivity ratio [2] | EC50 [3] [nM] | Ratio EC50 [4] | Ratio EC50 [5] | EC50 [6] [nM] | EC50 [7] [nM] | Ratio EC50 [8] | EC50 [9] [nM] | CC50 [10] [nM] | IC50 (Protease) [nM] | Ratio [11]
1 | CNc1nc2ccc(S(=O)(=O)N(CC(C)C)C[C@@H](O)[C@H](Cc3ccccc3)NC(=O)O[C@H]3CO[C@H]4OC[C@H](OCSC)[C@H]43)cc2o1 | 3.9 | > 2000 | 1.3 | 3 | 7.1 | 2.2 | 6.7 | 1.7 | 9.3 | > 9800 | – | –
2 | COCCO[C@H]1CO[C@@H]2OC[C@H](OC(=O)N[C@@H](Cc3ccccc3)[C@H](O)CN(CC(C)C)S(=O)(=O)c3ccc(N)cc3)[C@@H]21 | 11.9 | > 2000 | 15.5 | 0.8 | 4.6 | 6.8 | 37 | 0.4 | 71.4 | > 9800 | 2.5 | –
3 | CNc1nc2ccc(S(=O)(=O)N(CC(C)C)C[C@@H](O)[C@H](Cc3ccccc3)NC(=O)O[C@H]3CO[C@H]4OC[C@H](O)[C@H]43)cc2o1 | 125 | – | 138 | 0.9 | 0.8 | 104 | 446 | 0.8 | 108 | – | – | –
4 | CNc1nc2ccc(S(=O)(=O)N(CC(C)C)C[C@@H](O)[C@H](Cc3ccccc3)NC(=O)O[C@H]3CO[C@H]4OC[C@H](OCc5ccccc5)[C@H]43)cc2o1 | 1.7 | > 2000 | 0.8 | 2.2 | 4.5 | 1 | 3.7 | 1.3 | 3.4 | > 9800 | – | –
5 | CC(C)CN(C[C@@H](O)[C@H](Cc1ccccc1)NC(=O)O[C@H]1CO[C@H]2OC[C@H](Oc3ccccc3)[C@H]21)S(=O)(=O)c1ccc(N)cc1 | 32.5 | > 2000 | 8.9 | 3.7 | 28 | 6.5 | 47.2 | 0.7 | 249 | > 9800 | – | –
6 | CNc1nc2ccc(S(=O)(=O)N(CC(C)C)C[C@@H](O)[C@H](Cc3ccccc3)NC(=O)O[C@H]3CO[C@H]4OC[C@H](OCc5ccccc5F)[C@H]43)cc2o1 | 1.3 | > 2000 | 0.7 | 2 | 3.1 | 0.9 | 4 | 1.3 | 2.1 | > 9800 | – | –
7 | CNc1nc2ccc(S(=O)(=O)N(CC(C)C)C[C@@H](O)[C@H](Cc3ccccc3)NC(=O)O[C@H]3CO[C@H]4OC[C@H](OCc5ccc(F)cc5F)[C@H]43)cc2o1 | 1.1 | > 2000 | 0.6 | 2 | 4.1 | 0.7 | 5.4 | 1.3 | 2.3 | > 9800 | – | –
8 | CNc1nc2ccc(S(=O)(=O)N(CC(C)C)C[C@@H](O)[C@H](Cc3ccccc3)NC(=O)O[C@H]3CO[C@H]4OCC[C@H]43)cc2o1 | 2.7 | > 2000 | 2.3 | 1.2 | 1.4 | 0.9 | 8.3 | 0.4 | 3.2 | > 9800 | – | –
9 | CC(C)CN(C[C@@H](O)[C@H](Cc1ccccc1)NC(=O)O[C@H]1CO[C@H]2OC[C@H](O)[C@H]21)S(=O)(=O)c1ccc(N)cc1 | 112 | – | 773 | 0.1 | 0.3 | 40.4 | 814 | <0.1 | 204 | – | 2.9 | 250
10 | CNc1nc2ccc(S(=O)(=O)N(CC(C)C)C[C@@H](O)[C@H](Cc3ccccc3)NC(=O)O[C@H]3CO[C@H]4OC[C@H](OCc5cccc(F)c5)[C@H]43)cc2o1 | 0.8 | > 2000 | 0.6 | 1.2 | 2.7 | 0.8 | 3.7 | 1.3 | 1.7 | > 9800 | – | –
11 | CNc1nc2ccc(S(=O)(=O)N(CC(C)C)C[C@@H](O)[C@H](Cc3ccccc3)NC(=O)O[C@H]3CO[C@H]4OC[C@H](OCCOC)[C@H]43)cc2o1 | 6.9 | > 2000 | 8.6 | 0.8 | 1.3 | 4.3 | 24 | 0.5 | 10.8 | > 9800 | 1.5 | –
12 | COC(=O)N[C@H](C(=O)N[C@@H](Cc1ccccc1)[C@@H](O)CN(Cc1ccc(-c2ccccn2)cc1)NC(=O)[C@@H](NC(=O)OC)C(C)(C)C)C(C)(C)C [ATAZANAVIR] | 58 | > 2000 | 6.9 | 8.4 | 0.5 | 60.5 | 13.3 | 8.8 | 3.2 | > 9800 | – | –
13 | CNc1nc2ccc(S(=O)(=O)N(CC(C)C)C[C@@H](O)[C@H](Cc3ccccc3)NC(=O)O[C@H]3CO[C@H]4OC[C@H](OCc5ccc(F)cc5)[C@H]43)cc2o1 | 1.1 | > 2000 | 0.6 | 1.8 | 3.8 | 1 | 4 | 1.6 | 2.3 | > 9800 | – | –
14 | CNc1nc2ccc(S(=O)(=O)N(CC(C)C)C[C@@H](O)[C@H](Cc3ccccc3)NC(=O)O[C@H]3CO[C@H]4OC[C@H](OCOC)[C@H]43)cc2o1 | 5 | > 2000 | 3.4 | 1.2 | 2.4 | 1.9 | 7 | 0.7 | 11.2 | > 9800 | – | –
15 | CC(C)CN(C[C@@H](O)[C@H](Cc1ccccc1)NC(=O)O[C@H]1CO[C@H]2OCC[C@H]21)S(=O)(=O)c1ccc(N)cc1 | 11.3 | – | 6.6 | – | – | 2.3 | 17.2 | – | 51 | > 9800 | – | –
16 | CC(C)CN(C[C@@H](O)[C@H](Cc1ccccc1)NC(=O)O[C@H]1CO[C@H]2OC[C@H](OCc3ccccc3)[C@H]21)S(=O)(=O)c1ccc(N)cc1 | 4.7 | > 2000 | 1.5 | 3.1 | 12 | 1.7 | 12.1 | 1.1 | 18 | > 9800 | 3.5 | –
17 | Cc1cccc(C)c1OCC(=O)N[C@@H](Cc1ccccc1)[C@@H](O)C[C@H](Cc1ccccc1)NC(=O)[C@H](C(C)C)N1CCCNC1=O [LOPINAVIR] | 115 | – | 13.9 | – | – | – | 63.2 | – | 307 | > 9800 | – | –
